Compound activity from PubChem BioAssay.
In the library only some 4.5% were active in any assay of this set; here they are far more common.
TAAR1 antag: human TAAR1 antagonists, primary screen, Fluo-8 calcium fluorescence, CHO RD-HGA16 cells; Trace amine-associated receptor 1 (Homo sapiens), Q96RJ0; antagonist; inhibition, % at 3 µM; hit rate 1.5% among 360,000; AID 624466, 2012;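 active means inhibition above a per-plate cutoff, the mean inhibition of test compounds on that plate plus 3 SD, cut at about 49% in these data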;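 further: 0% = DMSO plus EC80 beta-PEA response and 100% = DMSO alone without agonist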
Target sequence (Q96RJ0 whole entry, looked up): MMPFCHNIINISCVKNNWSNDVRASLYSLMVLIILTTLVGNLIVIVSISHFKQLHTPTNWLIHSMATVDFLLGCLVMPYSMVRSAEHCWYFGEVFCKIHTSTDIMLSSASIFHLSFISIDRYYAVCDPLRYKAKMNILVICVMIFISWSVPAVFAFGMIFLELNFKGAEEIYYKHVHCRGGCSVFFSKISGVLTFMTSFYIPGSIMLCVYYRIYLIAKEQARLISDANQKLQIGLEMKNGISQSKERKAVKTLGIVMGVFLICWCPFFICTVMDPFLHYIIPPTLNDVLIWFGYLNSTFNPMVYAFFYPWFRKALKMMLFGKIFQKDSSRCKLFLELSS
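Assay system: CHO-derived RD-HGA16 cells stably expressing human TAAR1 plus Gα16. Timing: 140 s kinetic read after compound, 140 s after agonist. Technique: kinetic Fluo-8 calcium fluorescence measurement. Measure: % inhibition of agonist calcium response.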
TAAR1 ag: human TAAR1 agonists, primary screen, Fluo-8 calcium fluorescence, CHO RD-HGA16 cells; activation, % at 3 µM; hit rate 0.99% among 360,000; Trace amine-associated receptor 1 (Homo sapiens), Q96RJ0; vehicle wells 0%, saturating PEA agonist 100%;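 active means activation above the mean activation of all test compounds in the run plus 3 SD, cut at about 38% in these data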
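System: CHO RD-HGA16 cells carrying human TAAR1 plus Gα16; Incubation: 17-24 h seeding, 75 min 37 °C dye, 30 min RT; Measured by: Fluo-8 fluorescence, 5 s baseline then 140 s kinetic read; Control set: DMSO and PEA EC100; Replication: single well for each compound.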
GPR7 antagonist: GPR7 receptor antagonists, primary screen, cell-based, fluorescence, single concentration. Neuropeptides B/W receptor type 1 (Homo sapiens), P48145. GPR7-expressing cells, fluorescence antagonist assay. inhibition, % at 4.4 µM. hit rate 1.1% among 290,000. AID 1861, 2009; in the data active means inhibition above about 16%, passing the limit was not always enough;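 further: cells stimulated with the agonist NPW; 0% = agonist with vehicle and 100% = vehicle without agonist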
Target sequence (P48145 whole entry, looked up): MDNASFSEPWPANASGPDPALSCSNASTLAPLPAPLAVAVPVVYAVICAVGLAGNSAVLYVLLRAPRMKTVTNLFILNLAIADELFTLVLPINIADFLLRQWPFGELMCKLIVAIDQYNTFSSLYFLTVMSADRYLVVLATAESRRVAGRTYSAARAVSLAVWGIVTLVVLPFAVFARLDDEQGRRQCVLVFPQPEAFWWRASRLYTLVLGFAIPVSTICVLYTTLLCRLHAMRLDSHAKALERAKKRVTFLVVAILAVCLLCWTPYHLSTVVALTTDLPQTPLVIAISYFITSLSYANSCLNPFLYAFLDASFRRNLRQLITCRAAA
CHO parental Ca: ATP-evoked calcium signal inhibitors, parental CHO, primary screen, counter-screen for OX1R antagonist project, cell-based, fluorescence, Fluo-8 calcium dye; parental CHO-K1, ATP-induced calcium, Fluo-8 fluorescence; inhibition, % at 5.6 µM; hit rate 0.63% among 330,000; AID 463079, 2010;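 active means inhibition above that plate's mean sample inhibition plus 3 SD, cut at about 26% in these data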;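 further: 0% = ATP-challenged DMSO wells and 100% = DMSO wells without ATP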
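Material: parental CHO cells / Compound: single nominal dose of 5.6 µM per compound / Signal: Fluo-8 fluorescence / Replicates: singlicate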
OX1R antag-1: OX1R (HCRTR1) antagonists, primary screen, fluorescence, CHO/OX1R cells, Fluo-8 calcium, orexin A. Orexin/Hypocretin receptor type 1 (Homo sapiens), O43613. Fluo-8 calcium fluorescence. inhibition, % at 5 µM. hit rate 0.43% among 330,000;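 active means inhibition above its plate's threshold, mean inhibition of all tested compounds on the plate plus 3 SD, cut at about 37% in these data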;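 further: 0% = orexin A challenge wells and 100% = SB-334867-A antagonist wells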
OX1R antag-2: antagonists of human orexin 1 receptor (OX1R) | hit rate 1.8% among 330,000 | inhibition, % at 6.6 µM | OX1R-expressing cells, FRET antagonist read-out | Orexin/Hypocretin receptor type 1 (Homo sapiens), O43613 | AID 485270, 2010; in the data active means inhibition mostly above about 38%, no sharp cut-off; inactive means mostly below about 40%;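 further: 0% = agonist challenge alone and 100% = reference antagonist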
TAAR1 ag conf: human TAAR1 agonists, retest of hits, confirmation, Fluo-8 calcium fluorescence, CHO RD-HGA16 cells | shares compounds with TAAR1 ag | scaled: DMSO 0%, maximal phenethylamine 100% | activation, % at 3 µM | hit rate 82% among 2,400;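 active means activation above a cutoff set at the run's mean compound activation plus 3 SD, cut at about 39% in these data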
Ga16 nonsel ag: nonselective calcium mobilization agonists, CHO-Ga16 cells, counter-screen for hTAAR1 agonist project, cell-based, fluorescence, CHO-Ga16 parental line; activation, % at 3 µM; AID 651787, 2012; hit rate 50% among 2,400; shares compounds with TAAR1 ag; Fluo-8 calcium fluorescence; normalized to maximal ATP response, DMSO zero;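 active means activation above the run cutoff, the mean activation over all tested wells plus 3 SD, cut at about 12% in these data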;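 further: 0% = DMSO wells and 100% = maximal ATP response on the peak over basal ratio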
TAAR1 desensitize: TAAR1 desensitization by agonist hits, confirmation, counter-screen for TAAR1 agonist project, cell-based, fluorescence, tachyphylaxis | shares compounds with TAAR1 ag | CHO RD-HGA16 hTAAR1, Fluo-8 calcium, beta-PEA response inhibition | inhibition, % at 3 µM | hit rate 46% among 2,400 | AID 651951, 2012;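 active means inhibition above the run cutoff, the mean inhibition of all test compounds plus 3 SD, cut at about 49% in these data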;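 further: beta-PEA stimulus applied at its EC80; loss of beta-PEA calcium signal after compound pretreatment read as receptor desensitization; 0% = DMSO with beta-PEA at EC80 and 100% = DMSO alone without agonist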
Ga16 antag count: inhibition of ATP-evoked calcium response in CHO-Ga16 cells, counter-screen for TAAR1 agonist project, cell-based, fluorescence; shares compounds with TAAR1 ag; CHO-Ga16 ATP-induced calcium, Fluo-8 fluorescence; inhibition, % at 3 µM; hit rate 39% among 2,400; AID 651952, 2012;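 active means inhibition above the plate's mean compound inhibition plus 3 SD, computed per plate, cut at about 22% in these data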;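 further: 0% = EC80 ATP with DMSO and 100% = DMSO wells without ATP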
* hit, by the source's call; · = not tested or not shown.

SMILES	TAAR1 antag	TAAR1 ag	GPR7 antagonist	CHO parental Ca	OX1R antag-1	OX1R antag-2	TAAR1 ag conf	Ga16 nonsel ag	TAAR1 desensitize	Ga16 antag count
Cc1ccnc(N/C=C(\C#N)c2nc(-c3cccc(Br)c3)cs2)c1	67.8*	123.6*	-3.0	20.5	12.6	-0.7	77.2*	85.7*	67.7*	62.7*
CN(C)c1ccc(Nc2nc(N)c3ccccc3n2)cc1	1.6	23.5	-12.3	-4.5	-13.2	2.6	·	·	·	·
CCOc1ccc2oc(C(=O)Nc3ccc4c(c3)OCO4)c(C)c2c1	-1.0	0.8	-16.4	-20.1	-34.7	12.4	·	·	·	·
CC(C)CNc1ncnc2c1ncn2[C@H]1CN(Cc2ccco2)C[C@@H](CO)O1	-8.2	-0.1	·	·	·	·	·	·	·	·
CC(=O)Nc1ccc(NC(=O)C(=O)NCC(c2ccco2)N2CCc3ccccc3C2)cc1 (stereo not drawn)	15.8	77.5*	·	48.9*	16.7	18.6	92.5*	3.6	36.1	6.8
O=C(O)C1CCCCC1C(=O)NCCc1ccc(F)cc1 (stereo not drawn)	33.7	81.0*	8.4	-5.9	-22.4	13.2	92.9*	3.0	72.9*	7.3
COC(=O)[C@]12C[C@H](CC(=O)N3CCSCC3)C(=O)N(CCC3=CCCCC3)C1=C[C@H](C(C)(C)C)O[C@@H]2C	-57.6	-1.6	·	·	·	·	·	·	·	·
CCOC(=O)N1CCN(C(=O)c2cc(COc3cccc(C(C)=O)c3)on2)CC1	-4.1	8.2	-0.8	-3.6	-19.2	6.9	·	·	·	·
COc1cccc(/C=N/NC(=O)c2cnccn2)c1	-17.9	3.6	10.7	-6.0	-6.3	18.1	·	·	·	·
CC1=C(C)CS(=O)N(S(=O)(=O)c2ccccc2)C1 (stereo not drawn)	9.1	72.8*	3.2	-13.2	-7.7	18.9	67.7*	32.8*	22.9	20.7
O=C(c1nc2ccccn2c1CNCC1OCCc2ccccc21)N1CCOCC1 (stereo not drawn)	·	·	-11.6	-23.7	-27.6	12.0	·	3.4	·	12.6
COc1cccc(C(c2sc3nc(C)nn3c2O)N2CCc3ccccc3C2)c1 (stereo not drawn)	-11.7	54.3*	-6.1	-13.1	-21.8	15.6	56.3*	1.8	22.3	7.9
COC(=O)[C@]12C[C@H](CC(=O)NCCCN3CCCC3=O)C(=O)N(Cc3ccc4c(c3)OCO4)C1=C[C@H](COCc1ccccc1)O[C@@H]2C	-31.2	6.4	·	·	·	·	·	·	·	·
N#C/C(C(=O)NCCc1ccccc1)=C1/N=C(NC(=O)c2cccs2)c2ccccc21	-4.6	8.2	6.3	-24.5	-24.5	23.4	·	·	·	·
Cc1ccccc1C(=O)Oc1cc(N)n(S(=O)(=O)c2ccccc2)n1	40.8	83.8*	5.0	-14.2	-27.1	18.4	8.3	0.7	-8.0	10.1
O=C(NCC(c1ccco1)N1CCc2ccccc2C1)c1ccc(Cl)cc1 (stereo not drawn)	33.9	73.9*	·	-18.1	-28.3	32.3	38.1*	0.6	3.6	7.9
COc1cccc(N=C(N)N)c1	53.0*	67.5*	-16.6	4.9	11.6	18.3	82.8*	1.6	74.9*	5.1
CCc1ccc[n+](-c2nc3ccccc3nc2C(=C=[N-])C#N)c1	-12.9	0.6	-4.1	12.3	-1.5	35.1	·	·	·	·
COc1ccc(CCNC2=NCCS2)cc1	15.6	58.8*	5.7	-3.9	-0.6	7.5	61.8*	0.1	36.5	6.0
COC(=O)[C@]12C[C@H](CC(=O)NCc3cccc(C(F)(F)F)c3)C(=O)N(Cc3ccccc3)C1=C[C@H](C1CCCC1)O[C@@H]2C	-17.0	0.1	·	·	·	·	·	·	·	·
CCN(CC)C(=O)CSc1nnc(COc2ccc(OC)cc2)n1N	-11.0	0.4	-6.5	12.0	-13.9	14.7	·	·	·	·
Cc1ccc(S(=O)(=O)N2[C@H](CC(=O)OCc3ccccc3)OC[C@@H]2C(C)C)cc1	2.5	0.1	·	·	·	·	·	·	·	·
COc1ccccc1CCNC(=O)C(=O)NCC1OCCN1S(=O)(=O)c1ccccc1 (stereo not drawn)	5.2	47.4*	5.5	-5.4	-11.5	27.8	69.3*	0.8	34.2	4.6
CCOC(=O)c1c(C)oc2c1c1c(c3ccccc32)OCN(Cc2cccnc2)C1	·	·	-16.9	·	·	·	·	·	·	·
S=C1SCN(CCc2ccccc2)CN1CCc1ccccc1	86.1*	81.8*	·	·	·	·	90.2*	5.4	91.8*	14.9
SMILES	TAAR1 antag	TAAR1 ag	GPR7 antagonist	CHO parental Ca	OX1R antag-1	OX1R antag-2	TAAR1 ag conf	Ga16 nonsel ag	TAAR1 desensitize	Ga16 antag count
O=C(O)C1C2CCC(C2)C1C(=O)NCCc1ccccc1 (stereo not drawn)	·	·	-3.1	5.7	3.3	2.3	·	1.6	·	3.8
CC(C)c1ccc(OCC(=O)NNC(=S)NC(=O)c2ccco2)c(Br)c1	7.2	43.6*	-11.9	-1.8	9.5	-3.7	80.8*	59.0*	70.0*	50.9*
CCC(C)(C)n1nnnc1C(c1ccc(O)cc1)N1CCc2ccccc2C1 (stereo not drawn)	84.0*	97.8*	3.2	5.4	-20.7	7.0	92.5*	4.3	86.2*	15.1
COC(=O)C1=C(C)N(Cc2cccc(C(F)(F)F)c2)C(=NCc2cc(OC)c(OC)c(OC)c2)NC1c1cccc(Cl)c1 (stereo not drawn)	25.3	30.8	·	·	·	·	·	·	·	·
O=C(NCCc1ccccc1)C(NS(=O)(=O)c1cccc2nsnc12)c1ccccc1 (stereo not drawn)	11.4	41.0*	-6.2	-17.9	-14.7	73.5*	76.1*	-0.8	40.8	11.5
Cc1ccn2c(CNCC3OCCc4ccccc43)c(C(=O)N3CCCCCC3)nc2c1 (stereo not drawn)	38.6	83.9*	-10.7	-20.2	-21.1	13.7	81.3*	4.6	71.1*	13.6
CN(Cc1cccc(F)c1)C(=O)c1ccccc1Sc1ccccc1C#N	11.9	0.8	12.6	-4.0	-21.2	41.3	·	·	·	·
